Measurements collected from several papers.
Protocols differ between the studies behind these lines.
Cell line: A549
Observed: cell growth or viability
Method: CCK-8

| Compound | tested at | time | quantity | value |
| --- | --- | --- | --- | --- |
| COc1ccc2/c(=N/c3ccccc3NC(=O)[C@@H](N)C(C)(C)C)cc(-c3ccc4c(c3)OCO4)oc2c1 | 1 µM |  | inhibition | -3.68% |
| CCCCn1cnc2ccc(-c3ccc(NC(=O)Nc4ccc(F)cc4)nc3)cc2c1=O |  | 72 h | IC50 | 0.79 µM |
| CC(C)(C)[C@H](N)C(=O)Nc1ccccc1/N=c1\cc(-c2ccc3c(c2)OCCO3)oc2cc(F)ccc12 | 1 µM |  | inhibition | -4.38% |
| O=C(NCc1cn(Cc2ccc(Cl)cc2)nn1)Nc1ccccc1Br | 20 µM | 72 h | viability | 86.4% |
| COc1ccc(NC(=O)Nc2cccc(-c3cn(Cc4ccc(C)cc4)nn3)c2)cc1 | 50 µM | 72 h | viability | 190% |
| CCCn1cnc2ccc(-c3ccc(N4CCC(C)CC4=O)nc3)cc2c1=O (stereo not drawn) |  | 72 h | IC50 | > 10 µM |
| O=C(Nc1ccc(Cl)cc1)Nc1cccc(-c2cn(Cc3ccc(Cl)cc3)nn2)c1 | 20 µM | 72 h | viability | 121% |
| NCC(=O)Nc1ccccc1/N=c1\cc(-c2ccc3c(c2)OCCO3)oc2cc(F)ccc12 | 1 µM |  | inhibition | -1.67% |
| CCCCC(=O)Nc1ncc(-c2ccc3ncn(CCC)c(=O)c3c2)cn1 |  | 72 h | IC50 | 1.25 µM |
| COc1ccc(NC(=O)Nc2cccc(-c3cn(Cc4ccccc4C)nn3)c2)cc1 | 20 µM | 72 h | viability | 137% |
| CCCCn1cnc2ccc(-c3ccc(NC(=O)Nc4ccccc4)nc3)cc2c1=O |  | 72 h | IC50 | 1.24 µM |
| COc1ccc(NC(=O)Nc2ccc(-c3cn(Cc4ccc(C)cc4)nn3)cc2)cc1 | 50 µM | 72 h | viability | 76.2% |
